Published values gathered from unrelated publications.
Each line is one published result; the experiments were not run side by side.
HTR2C: 5-hydroxytryptamine receptor 2C (HTR2C, Homo sapiens, UniProt P28335)
mraY: mraY (Staphylococcus aureus, UniProt Q2FZ93)
HTR2B: 5-hydroxytryptamine receptor 2B (HTR2B, Homo sapiens, UniProt P41595)

SMILES | target | test | setting | inhibition [%]
CC[N+]1(C)CCc2cc(OC)c(OC)c3c2C1Cc1cccc(OC)c1-3 (stereo not drawn) | HTR2C | ligand displacement, radioligand | 10 µM | -19
CCCCCCC#Cc1cncc(-c2nnc(SCc3cc(=O)[nH]c4ccccc34)n2C)c1 | mraY | cell-free assay, inhibitor | 250 µM | 30
CCN1/C(=C/C(C)=O)Sc2ccc(F)cc21 | Gastrin/cholecystokinin type B receptor (CCKBR, Homo sapiens, UniProt P32239) | ligand displacement, radioligand | 10 µM | 1.43
COc1cc2c3c(c1OC)-c1c(OC)ccc(NC(C)=O)c1CC3N(C)CC2 (stereo not drawn) | HTR2C | ligand displacement, radioligand | 10 µM | 3
CCCCCCC#Cc1cncc(-c2nnc(SCc3ccc(Cl)cc3)n2CCO)c1 | mraY | cell-free assay, inhibitor | 250 µM | 0
Cc1cc(F)cc2c(CCC(=O)N[C@@H]3C(=O)NC[C@H]3O)c(-c3ccc(F)cc3)[nH]c12 | HTR2B | cell-free assay | 10 µM | 10
COc1cc2c3c(c1OC)-c1c(OC)ccc(-c4ccc(C#N)cc4)c1CC3N(C)CC2 (stereo not drawn) | HTR2B | ligand displacement, radioligand | 10 µM | 65
NC/C(=C\F)COc1cccc(Cn2c(=S)[nH]c(=O)c3[nH]cnc32)c1 | HTR2B | ligand displacement, radioligand | 10 µM | < 50
CCCCCCC#Cc1cncc(-c2nnc(SCCCn3ccc(=O)[nH]c3=O)n2C)c1 | mraY | enzyme activity, inhibitor | 100 µM | 7
COc1cc2c3c(c1OC)-c1c(OC)ccc(N4CCOCC4)c1CC3N(C)CC2 (stereo not drawn) | HTR2C | ligand displacement, radioligand | 10 µM | 50
CCCCCCC#Cc1cncc(-c2nnc(SCc3cc([N+](=O)[O-])cc([N+](=O)[O-])c3)n2CCCN)c1 | mraY | cell-free assay, inhibitor | 250 µM | 100
Cc1cc(O)c(-c2ccc([C@@H](C)CN(C)C)cc2)c2c1[nH]c(=O)c1sccc12 | Acylglycerol kinase, mitochondrial (Homo sapiens, UniProt Q53H12) | enzyme activity, inhibitor | 0.1 µM, lysate | 1.28
